Screening results (PubChem BioAssay)
Sampled rows, rich in hits. Any-hit rate of the full collection: about 2.4%.
Rin1-Abl PPI inh = blocks binding of human Rin1 to Abl. P00519+Q13671. TR-FRET Rin1/Abl binding, biochemical. inhibition, % at 7.35 µM. actives 0.4% (n = 360,000); in the data active means inhibition above about 5%, passing the limit was not always enough
CSN deneddyl inh = inhibitors of human CSN-mediated cullin deneddylation. Q92905. Purified CSN, SCF-Nedd8-OG deneddylation, fluorescence polarization. inhibition, % at 12.5 µM. actives 0.38% (n = 360,000). AID 651999;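 active means pattern-corrected inhibition above about 35%, with an unprinted fluorescence ratio check between 0.5 and 1.5, limit read from the data, passing the limit was not always enough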;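 further: 0% = enzyme with substrate and 100% = substrate without enzyme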
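Test system: Human Csn5 produced in HEK293T cells | Compound: 12.5 µM single point | Times: 90 min, room temperature | Signal: Fluorescence polarization readout | Read-out basis: % inhibition of substrate cleavage by Csn5 | Controls: no-enzyme wells high, enzyme-with-substrate wells low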
HNF4A DNA FP = change in binding of human HNF4 alpha to DNA; P41235; HNF4a-FITC DNA binding, fluorescence polarization, 1 h; AID 1224865; activity change, % at 10 µM; actives 0.3% (n = 360,000); in the data active means activity change above about 30%, passing the limit was not always enough
TPT1 inhibitor = inhibitors of Candida albicans tRNA 2'-phosphotransferase TPT1. recombinant caTPT1, FP RNA substrate dephosphorylation. inhibition, % at 5 µM. actives 0.81% (n = 300,000);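 active means inhibition above the mean of all tested compounds plus 3 SD, set per screening campaign, cut at about 24% in these data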;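 further: plate controls were DMSO alone for no effect and ferristatin control at 100 nM for full effect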
Neddyl block = inhibitors of human cullin neddylation. P61081+Q13564. TR-FRET cullin neddylation, biochemical. inhibition, % at 25 µM. actives 0.58% (n = 360,000); in the data active means inhibition above about 36%
Target sequence (P61081 whole entry, looked up): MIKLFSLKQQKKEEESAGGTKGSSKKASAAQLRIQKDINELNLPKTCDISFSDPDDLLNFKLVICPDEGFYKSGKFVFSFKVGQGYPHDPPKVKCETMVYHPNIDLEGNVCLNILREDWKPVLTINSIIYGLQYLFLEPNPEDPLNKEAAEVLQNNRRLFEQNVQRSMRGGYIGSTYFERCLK
Target sequence (Q13564 whole entry, looked up): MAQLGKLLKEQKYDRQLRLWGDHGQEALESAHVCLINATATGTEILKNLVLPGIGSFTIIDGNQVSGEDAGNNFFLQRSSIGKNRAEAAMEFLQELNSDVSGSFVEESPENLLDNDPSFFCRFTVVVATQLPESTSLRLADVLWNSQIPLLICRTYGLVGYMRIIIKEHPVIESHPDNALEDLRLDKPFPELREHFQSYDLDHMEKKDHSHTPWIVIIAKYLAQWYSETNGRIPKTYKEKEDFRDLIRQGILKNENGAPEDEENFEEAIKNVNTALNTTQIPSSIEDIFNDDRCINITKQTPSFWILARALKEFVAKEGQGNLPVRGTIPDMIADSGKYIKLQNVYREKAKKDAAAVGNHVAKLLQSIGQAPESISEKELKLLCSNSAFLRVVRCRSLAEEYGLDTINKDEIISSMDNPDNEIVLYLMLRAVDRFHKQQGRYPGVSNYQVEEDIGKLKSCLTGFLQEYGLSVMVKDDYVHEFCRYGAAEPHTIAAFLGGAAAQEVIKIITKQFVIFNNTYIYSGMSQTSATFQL
Rpn11 inh = Rpn11 (human) deubiquitinase inhibition; human 26S proteasome, Ub4-pepOG fluorescence polarization; 20S core pre-blocked with epoxomicin; inhibition, % at 20 µM; actives 0.59% (n = 360,000); O00487;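 active means inhibition at 20 µM, scaled to each plate's controls, above about 33%, limit read from the data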
Rin1-Abl confirm = Rin1-Abl interaction inhibition confirmation; shares compounds with Rin1-Abl PPI inh; TR-FRET Rin1-Abl binding, purified proteins; inhibition, % at 7.35 µM; actives 49% (n = 1,300)
GFP quench = GFP fluorescence interference artifact; shares compounds with Rin1-Abl PPI inh; inhibitors/quenchers counterscreen; inhibition, % at 6.75 µM; actives 8.5% (n = 1,300); AID 602125;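 further: ABL1-eGFP fusion protein alone without its partner RIN1-SBP; 0% = protein with vehicle and 100% = wells lacking protein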
GFP quench DR = quenches GFP in dose response, Rin1-Abl counter-screen | GFP fluorescence interference/quenching counterscreen | 230 tested, under 10 active | shares compounds with Rin1-Abl PPI inh | IC50, µM; call rule not given here;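 further: ABL1-eGFP fusion protein alone without its RIN1 binding partner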
* = called active by the depositor; · = not tested or not shown. Unless noted, no stated cut-off is given here; in the data, active means inhibition above about 6.5%; inactive means the rest.

SMILES | Rin1-Abl PPI inh | CSN deneddyl inh | HNF4A DNA FP | TPT1 inhibitor | Neddyl block | Rpn11 inh | Rin1-Abl confirm | GFP quench | others
Cc1cc(N2C(=O)C(O)=C(C(=O)c3ccc(C)o3)C2c2cccs2)no1 (stereo not drawn) | -0.5 | 1.7 | -0.7 | -0.5 | -11.4 | -0.5 | · | ·
Cc1cc(C(=O)N/N=C2\CCCc3ccccc32)c(C)o1 | 10.8* | 4.4 | 4.5 | -0.3 | 5.5 | -8.8 | -0.9 | -1.5
NC(=S)Nc1cc2ccccc2c2ccccc12 | -6.7 | -3.0 | -0.8 | -6.1 | -31.0 | -2.7 | · | ·
Cc1nc(Cl)nc(N(C)c2ccccc2)c1[N+](=O)[O-] | -0.7 | 5.0 | 3.8 | 0.3 | -2.8 | 2.4 | · | ·
Cc1ccc(NC(=O)CSc2nnc(-c3cccnc3)n2-c2ccc(C)cc2)cc1 | 11.0* | -0.8 | 2.8 | -2.6 | -10.8 | 0.3 | 10.5* | -1.1
O=C1NC[C@H](Cc2ccc(O)cc2)N(CCc2cccc(F)c2)C1=O | · | 0.2 | -2.1 | · | -10.1 | · | · | ·
CCOC(=O)c1[nH]c(=O)[nH]c1CSCCO | 8.1* | 1.3 | -0.3 | -2.5 | -1.4 | -8.0 | 12.3* | -0.4
COc1ccc(COC(=O)C2=C(C)NC(=O)NC2c2cccc(OC)c2OC)cc1 (stereo not drawn) | 7.2* | -3.9 | -0.5 | -0.2 | 5.0 | -9.8 | 2.6 | 0.5
Cc1ccccc1OCCNCC(C)O (stereo not drawn) | 9.0* | 1.8 | 0.9 | -2.9 | 11.8 | -6.2 | -0.7 | 0.2
Nc1ccc2c(c1)C(=O)c1ccccc1-2 | -12.1 | 11.4 | -1.7 | -2.5 | -20.8 | -2.1 | · | ·
CCC(=O)Nc1nnc(-c2ccccn2)o1 | 1.7 | -8.0 | -1.0 | 3.2 | 34.2 | 2.9 | · | ·
COc1ccc(-n2c(Cn3c(=O)sc4ccccc43)nnc2SCC(=O)N2CCOCC2)cc1 | 6.5* | 3.5 | -2.8 | 3.0 | 5.8 | 10.6 | 5.9 | -0.3
CN(C)CCNc1cccc2sc3ccc(O)cc3c(=O)c12 | -25.5 | 14.9 | 27.5 | · | -79.5 | 38.1 | · | ·
CN(CC(=O)Nc1cccc(F)c1)C(=O)c1ccc(OCc2ccccc2)cc1 | 12.0* | -6.8 | 1.8 | · | 4.2 | 2.4 | -3.0 | -1.6
CN(Cc1ccccc1)S(=O)(=O)c1ccccc1[N+](=O)[O-] | -2.6 | -2.2 | -3.9 | 2.5 | -16.1 | -0.1 | · | ·
O=C(CN1C(=O)CCSc2ccc(S(=O)(=O)N3CCOCC3)cc21)Nc1cccc(F)c1 | 16.5* | 2.5 | 7.9 | 2.3 | 9.3 | -0.8 | 14.6* | 1.7
O=C(CC1SCCNC1=O)Nc1cccc(C(F)(F)F)c1 (stereo not drawn) | 7.8* | -1.0 | -3.4 | 1.5 | 2.2 | 1.9 | 4.0 | -0.4
Nc1ccn([C@@H]2O[C@H](CNC(=O)[C@@H](N)CSCc3ccccc3)[C@@H](O)[C@H]2O)c(=O)n1 | -3.3 | 0.5 | 3.5 | · | -4.7 | -0.8 | · | ·
O=C(NC1CCCC1)c1cc(S(=O)(=O)N2CCCC2)ccc1Cl | 7.6* | -1.6 | -1.4 | 0.6 | -0.4 | 0.5 | -0.8 | -0.1
C=CCN=c1scc(-c2ccco2)n1/N=C/c1ccc(O)c(O)c1O | 10.8* | 28.7 | -18.6 | 3.3 | -14.2 | -4.5 | 5.9 | 7.3*
CCOC(=O)CCCCCC(=O)Nc1ccc2c(c1)C(=O)N([C@H](C)CO)C[C@H](C)[C@@H](CN(C)C(=O)Nc1ccc(OC)cc1)O2 | 15.7* | 5.0 | 1.3 | · | -10.2 | -7.7 | 12.8* | 0.1
C[C@@H]1CCCCO[C@@H](CN(C)S(=O)(=O)c2cccs2)[C@@H](C)CN([C@H](C)CO)C(=O)c2cc(NS(=O)(=O)c3ccccc3)ccc2O1 | 69.4* | 0.9 | -1.8 | · | 5.3 | 3.7 | 67.1* | -0.7 | GFP quench DR=>67.6
C[C@H](CO)N1C[C@H](C)[C@@H](CN(C)S(=O)(=O)c2ccc(F)cc2)Oc2ccc(NC(=O)C3CC3)cc2C1=O | 14.1* | 0.5 | 0.6 | · | 2.6 | 1.7 | 14.0* | 0.7
O=c1/c(=C/c2ccccn2)sc2nc3ccccc3n12 | 0.1 | -1.0 | -7.5 | -9.5 | -4.3 | -8.3 | · | ·
CN(CC(=O)N/N=C/c1ccc(F)cc1)S(=O)(=O)c1ccccc1 | -0.6 | 1.1 | 0.3 | · | -2.0 | 2.0 | · | ·
SMILES | Rin1-Abl PPI inh | CSN deneddyl inh | HNF4A DNA FP | TPT1 inhibitor | Neddyl block | Rpn11 inh | Rin1-Abl confirm | GFP quench | others
Cc1cc(=O)n(-c2ccc(C(=O)O)cc2)[nH]1 | 8.3* | 3.3 | -0.6 | 1.5 | 1.8 | 13.1 | 0.0 | -0.7
COc1ccccc1C(=O)Nc1ccc(C(=O)N2CCCCC2)cc1 | 14.1* | 8.8 | -0.8 | -3.5 | 0.9 | -8.8 | 12.8* | -0.3
Cn1c(=O)c2c(nc(-n3ccnc3)n2Cc2ccccc2)n(C)c1=O | 14.8* | 0.8 | 0.1 | -3.2 | 4.9 | -0.3 | 12.9* | 1.4
C[C@@H]1NC(=O)N[C@@H]1CCCCCC(=O)O | 91.6* | 0.6 | -1.6 | -0.8 | 2.0 | -1.4 | 95.3* | 0.5 | GFP quench DR=>67.5
Cc1[nH]n(-c2ccccc2)c(=O)c1C(c1ccc(C(=O)O)cc1)c1c(C)[nH]n(-c2ccccc2)c1=O | 16.7* | 1.2 | 1.8 | -0.9 | -1.8 | -1.6 | -0.2 | 2.0
CC1=C(C(=O)N(C)C)CC(CC(=O)NCCCCc2ccccc2)C(=O)N1Cc1ccccc1 (stereo not drawn) | -5.1 | 0.9 | 1.8 | · | 0.8 | 5.8 | · | ·
COc1ccccc1Nc1nc(-c2cccs2)cs1 | -0.9 | 11.6 | 10.1 | 3.0 | -13.0 | 15.9 | · | ·
O=S(=O)(Cc1ccccc1)N1CCN(c2ncccn2)CC1 | 7.2* | 2.0 | -0.8 | -1.7 | 1.6 | 3.9 | -1.2 | 0.0
CSc1cccc(NC(=O)C(=O)NCc2ccccc2)c1 | -2.4 | 3.4 | 2.5 | 0.6 | 4.6 | -6.7 | · | ·
O=C(NCCSc1ncc(-c2ccc(F)cc2)[nH]1)c1ccc2c(c1)OCO2 | -2.6 | 0.5 | -2.1 | -4.2 | 2.1 | -11.2 | · | ·
C[C@H](CO)N1C[C@H](C)[C@@H](CN(C)Cc2ccncc2)Oc2c(NC(=O)c3ccncc3)cccc2C1=O | 9.3* | -5.4 | 0.8 | · | -2.3 | 2.3 | 9.5* | -0.5
COc1ccc(Cn2c(=O)[nH]c3cc(C(=O)NC4CCN(Cc5ccccc5)CC4)ccc32)cc1 | 11.9* | 3.1 | 5.0 | -2.3 | 0.6 | -1.7 | 16.1* | -0.8
